Sampled rows, rich in hits. Any-hit rate of the full collection: about 2.6%.
ARFGAP1 inhibitor: inhibitors of rat ARFGAP1; Q62848; Arfgap1-stimulated ARF1 GTP hydrolysis, GDP FP detection; inhibition, % at 16.5 µM; 360,000 tested, 0.26% active; AID 651572;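 active = inhibition above a per-plate limit, mean inhibition of low control wells plus 3 SD, cut at about 25% in these data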;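 note: 0% = DMSO wells with enzyme and 100% = wells lacking Arfgap1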
Target sequence (Q62848 1-136 limits assumed): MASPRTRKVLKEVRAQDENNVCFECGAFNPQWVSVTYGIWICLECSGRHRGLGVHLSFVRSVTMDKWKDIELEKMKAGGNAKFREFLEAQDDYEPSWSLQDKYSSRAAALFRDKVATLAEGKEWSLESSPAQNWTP
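Material – truncated rat Arfgap1 GAP domain · Buffer or medium – HEPES-based buffer, pH 7.5 · Reagent – human ARF1(Δ1-17)-GTP substrate · Dosing – 16.5 µM single point, 1.26% DMSO · Schedule – GTP hydrolysis reaction 2 h at 25 °C · Technique – GDP detection by fluorescence polarization · Benchmarks – No-Arfgap1 wells (100%) versus DMSO full-reaction wells (0%) · Repeats – single replicate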
VIM-2 inhibitor: inhibitors of Pseudomonas aeruginosa VIM-2 metallo-beta-lactamase; purified VIM-2, nitrocefin hydrolysis, epi-absorbance fluorescence; inhibition, % at 5.6 µM; 290,000 tested, 0.89% active; AID 1527;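 active = inhibition above the mean of all tested compounds plus 3 SD, cutoff set per screening run, cut at about 7.5% in these data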;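 note: red hydrolysis product quenches plate fluorescence so inhibitors raise well fluorescence; 0% = enzyme with DMSO and 100% = DMSO without enzyme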
PHOSPHO1 inh: inhibitors of human PHOSPHO1 phosphatase; recombinant PHOSPHO1, absorbance phosphatase assay; inhibition, % at 13.3 µM; 290,000 tested, 1.1% active; Q8TCT1; in the data active = inhibition above about 60%
Calb FLC: affects C. albicans growth with fluconazole; growth inhibition, % (concentration not given with the values); 300,000 tested, 0.57% active; C. albicans CaCi-2 + fluconazole, Alamar Blue growth, 48 h;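 active = growth inhibition above about 58% in most replicates, limit read from the data, passing the limit was not always enough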;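 note: all wells also contain fluconazole at 8 µg/ml as a sub-toxic cotreatment; 0% = median of DMSO wells and 100% = median of geldanamycin control wells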
ASAP1 GAP inh: blocks human ASAP1-stimulated Arf1 GTP hydrolysis; inhibition, % at 16.5 µM; Q9ULH1; GDP FP detection; 360,000 tested, 0.19% active; in the data active = inhibition above about 25%;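 note: 0% = vehicle with enzyme and substrate and 100% = no enzyme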
Target sequence (Q9ULH1 325-724 limits assumed): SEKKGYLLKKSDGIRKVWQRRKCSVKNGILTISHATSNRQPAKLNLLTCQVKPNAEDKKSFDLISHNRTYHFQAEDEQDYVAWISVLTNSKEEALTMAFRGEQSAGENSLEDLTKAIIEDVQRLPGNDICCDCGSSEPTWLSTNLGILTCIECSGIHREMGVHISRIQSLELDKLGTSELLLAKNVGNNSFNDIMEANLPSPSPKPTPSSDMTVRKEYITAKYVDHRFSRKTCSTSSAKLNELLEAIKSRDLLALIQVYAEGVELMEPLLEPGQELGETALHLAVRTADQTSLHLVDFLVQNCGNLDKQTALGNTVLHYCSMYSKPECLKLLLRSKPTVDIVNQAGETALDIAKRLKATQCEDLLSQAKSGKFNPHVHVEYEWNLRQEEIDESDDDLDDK
IMP-1 inh: blocks Pseudomonas aeruginosa IMP-1 metallo-beta-lactamase. 290,000 tested, 0.45% active. purified IMP-1, nitrocefin hydrolysis, epi-absorbance fluorescence. inhibition, % at 5.6 µM;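 active = inhibition above the mean plus 3 SD of all compounds in the same screening run, cut at about 4.5% in these data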;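 note: 0% = IMP-1 with DMSO and 100% = DMSO wells lacking enzyme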
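Assay system: purified IMP-1; Quantity: IMP-1 0.2 nM before substrate addition; Medium: HEPES buffer pH 7.1 with ZnSO4 and Brij 35; Incubation: 15 min enzyme–compound preincubation, then 25 min nitrocefin reaction, 25 °C; Signal: fluorescence quenching readout, ex 480/em 530 nm; Controls: DMSO with and without IMP-1; Repeats: singlicate testing.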
Starred values were filed as active, the others as inactive; x = no result shown.

SMILES | ARFGAP1 inhibitor | VIM-2 inhibitor | PHOSPHO1 inh | Calb FLC | ASAP1 GAP inh | IMP-1 inh
COc1ccc(C(NC(C)=O)c2cc(Cl)c3cccnc3c2O)cc1 (stereo unspecified) | 7 | -2 | 39 | 3 | 2 | -4
O=C1/C(=N\S(=O)(=O)c2cccs2)C([n+]2ccccc2)=C([O-])c2ccccc21 | -5 | -1 | 15 | 1 | 3 | -1
C[C@@H]1CN([C@@H](C)CO)C(=O)CCCn2cc(nn2)CO[C@H]1CN(C)C(=O)CCC(F)(F)F | 0 | x | x | x | -3 | x
CCC(=O)NC(c1ccc(C)cc1)c1ccc2cccnc2c1O (stereo unspecified) | 11 | -5 | x | 0 | 5 | -5
CCC(=O)NC(c1ccc(C)cc1)c1cc([N+](=O)[O-])c2cccnc2c1O (stereo unspecified) | 3 | -4 | 11 | 110* | 2 | -5
CN[C@H]1C[C@@H](c2ccccc2Br)N(C(C)=O)C[C@H]1CO | 3 | x | x | x | 0 | x
CC(C)N(C(=O)CSc1nnc(NC(=O)c2cccs2)s1)C(C)C | 9 | 10.0* | 13 | 10 | 4 | -3
Nc1[nH]c(C(=O)c2ccccc2)c(-c2ccc(Cl)c(F)c2)c1C(=O)c1c[nH]c2ccccc12 | -4 | x | x | x | 0 | x
Cc1ccc(NC(=O)CNCc2ccccc2Cl)cc1S(=O)(=O)N(C)C | 8 | 0 | -3 | -4 | 5 | 37*
COC(=O)C1=C(C)N(Cc2cccc(C(F)(F)F)c2)C(=NCC2CC2)NC1c1ccccc1 (stereo unspecified) | 3 | x | x | x | -11 | x
CC(C)c1nnc(NC(=O)c2cccs2)s1 | 2 | -2 | 1 | 13 | -4 | -5
CCOC(=O)N1CCN(c2ccc(O)cc2)CC1 | 11 | -1 | 63* | -23 | 1 | -4
CC(C)(C)c1cc[n+](C2=C([O-])c3ccccc3C(=O)/C2=N\S(=O)(=O)c2cccs2)cc1 | 2 | 3 | 20 | 57 | 6 | 7.0*
CCc1cc2c(=O)n(Cc3ccco3)c(SCC(=O)N3CCCc4ccccc43)nc2s1 | 1 | 3 | 29 | -6 | -5 | 6.0*
CCC(=O)NC(c1cccs1)c1cc(Cl)c2cccnc2c1O (stereo unspecified) | 2 | -3 | 3 | 99* | 4 | -4
CC(C)CC(=O)Nc1cccc2c1C(=O)N(c1ccccc1)C2=O | 8 | -1 | -17 | -2 | 1 | 7.5*
C=CCN1C(=O)c2n[nH]c(C(C)C)c2C1c1ccc(C)cc1 (stereo unspecified) | 6 | x | x | x | 4 | x
CCCC(=O)NC(c1ccc(OC)c(OC)c1)c1cc(Cl)c2cccnc2c1O (stereo unspecified) | 7 | -3 | 28 | 13 | 2 | -3
O=C1NC(c2ccccc2)(c2ccccc2)C(=O)N1CNc1ccccn1 | 6 | x | x | x | 11 | x
COc1cccc(NC(=O)[C@H](C)NC(=O)N2CCn3c2nc2ccccc23)c1 | 18 | -5 | 65* | -8 | -10 | -2
CC(=O)NC(c1ccccc1)c1cc(Cl)c2cccnc2c1O (stereo unspecified) | -2 | 0 | -39 | 105* | -6 | -2
CCOC(=O)N1CCN(c2ccc(Cl)cc2)CC1 | 4 | -3 | -10 | 0 | -2 | -1
CCCn1c(C)c(CC(=O)Nc2ccc(N(C)c3ccccn3)cc2)c2ccccc21 | 1 | x | x | x | -6 | x
CCc1cc2c(=O)n(Cc3ccco3)c(SCC(=O)NCC3CCCO3)nc2s1 (stereo unspecified) | 0 | 1 | -19 | -4 | -2 | -2
O=C(NC(c1ccc(Cl)cc1)c1cc(Cl)c2cccnc2c1O)c1cccnc1 (stereo unspecified) | -1 | -3 | -5 | 84* | -7 | -3
SMILES | ARFGAP1 inhibitor | VIM-2 inhibitor | PHOSPHO1 inh | Calb FLC | ASAP1 GAP inh | IMP-1 inh
CC(C)(C)c1ccc(S(=O)(=O)N2CCN(C(=O)C(=O)c3cccc(C(F)(F)F)c3)CC2)cc1 | 5 | x | x | x | -3 | x
CC1(C)CC(C(N)=S)CCO1 (stereo unspecified) | 8 | -2 | 19 | 35 | -18 | -1
COCCN1C(=O)[C@H]2C[C@@]13O[C@H](C1CCCCC1)N=C3CC1c3ccccc3C[C@@]12C (stereo partly specified) | 1 | x | x | x | -6 | x
COc1ccccc1CCn1cnc(-c2ccc(F)cc2)c1C(C)C | -8 | x | x | x | -5 | x
COC(=O)c1[nH]c2ccccc2c1NC(=O)C(C)N1CCN(C(=O)c2ccco2)CC1 (stereo unspecified) | 5 | -1 | 72* | 7 | 0 | -3
c1cnc(SCCOc2cccc3ccccc23)nc1 | -9 | -1 | 16 | 36 | -10 | 4.8*
CCCC(=O)NC(c1ccco1)c1cc([N+](=O)[O-])c2cccnc2c1O (stereo unspecified) | -11 | -2 | 3 | 109* | 2 | -4
C[C@@H]1CN([C@@H](C)CO)C(=O)c2ccccc2-c2ccccc2CO[C@@H]1CN(C)Cc1ccc(Cl)c(Cl)c1 | -10 | x | x | x | 15 | x
CCC1(C)CC(C(N)=S)CCO1 (stereo unspecified) | 9 | -1 | -104 | 0 | -9 | 5.3*
COC(=O)C(C)(C)ONC(=O)Nc1ccc(C)cc1 | -2 | -1 | 6 | 2 | -8 | -3
CC(=O)NC(c1ccc(C)cc1)c1cc([N+](=O)[O-])c2cccnc2c1O (stereo unspecified) | 16 | -7 | -13 | 109* | 20 | -5
O=C(NCc1ccco1)C(=O)NN=Cc1ccccc1O | 6 | x | x | x | 2 | x
COc1ccc(Nc2nc(N)nc(CSc3nc(C)cc(C)n3)n2)cc1 | -5 | -3 | 60* | 21 | -3 | -3
CCCCCCCCN1C(=O)[C@@H](CC(=O)NCCCOC)C[C@@]2(C(=O)OC)C1=C[C@H](C1CCCC1)O[C@@H]2C | 3 | x | x | x | -9 | x
CC(=O)c1cccc(NC(=O)COC(=O)C2=COCCO2)c1 | 16 | -2 | 68* | -5 | -12 | 0
CN(C)c1cccc2c(S(=O)(=O)NC(=O)[C@H]3O[C@@H](n4ccc(=O)[nH]c4=O)[C@H](O)[C@@H]3O)cccc12 | 0 | x | x | x | -7 | x
Cc1ccc(O)c(NC(=O)c2ccc3c(c2)C(=O)N(Cc2cccnc2)C3=O)c1 | 0 | -3 | 63* | -4 | -5 | 0
CN(Cc1ccccc1)C(=O)C1CCN(S(=O)(=O)c2ccc3nc4c(c(C(=O)O)c3c2)CCCC4)CC1 | 10 | 1 | 30 | -1 | -2 | 5.5*
Cc1ccc(NC(=O)CNCc2ccc(Cl)cc2Cl)cc1S(=O)(=O)N(C)C | 4 | 1 | 16 | 1 | 3 | 0
COC(=O)C1=C(C)N(Cc2ccccc2)C(=S)NC1c1cccc(Br)c1 (stereo unspecified) | -6 | x | x | x | 4 | x
CC(=O)NC(c1ccc(N(C)C)cc1)c1cc(Cl)c2cccnc2c1O (stereo unspecified) | -6 | x | x | x | -4 | x

Screening results as filed in PubChem BioAssay.
